Data published in ChEMBL document CHEMBL1131384, “Synthesis and structure-activity relationships of potent and orally active 5-HT4 receptor antagonists: indazole and benzimidazolone derivatives” (J Med Chem, 1998).

Legend:
[1] = molecular target: T1, Adrenergic receptor alpha-1 (Rattus norvegicus) (UniProt P15823+P23944+P43140); assay: Binding affinity for Alpha-1 adrenergic receptor in rat aorta determined by block of norepinephrine induced contraction of rat aorta; assay type: tissue-based
[2] = molecular target: 5-hydroxytryptamine receptor 4 (Rattus norvegicus) (UniProt Q62758); assay: Antagonistic activity by ability to block serotonin induced relaxation (mediated by activation of 5-hydroxytryptamine 4 receptor) in carbamylcholine (10e-6 M) contracted esophagus at a concentration of 10e-6 M.; assay type: functional, tissue-based
Sequence of 5-hydroxytryptamine receptor 4 (Rattus norvegicus) (Q62758 whole entry): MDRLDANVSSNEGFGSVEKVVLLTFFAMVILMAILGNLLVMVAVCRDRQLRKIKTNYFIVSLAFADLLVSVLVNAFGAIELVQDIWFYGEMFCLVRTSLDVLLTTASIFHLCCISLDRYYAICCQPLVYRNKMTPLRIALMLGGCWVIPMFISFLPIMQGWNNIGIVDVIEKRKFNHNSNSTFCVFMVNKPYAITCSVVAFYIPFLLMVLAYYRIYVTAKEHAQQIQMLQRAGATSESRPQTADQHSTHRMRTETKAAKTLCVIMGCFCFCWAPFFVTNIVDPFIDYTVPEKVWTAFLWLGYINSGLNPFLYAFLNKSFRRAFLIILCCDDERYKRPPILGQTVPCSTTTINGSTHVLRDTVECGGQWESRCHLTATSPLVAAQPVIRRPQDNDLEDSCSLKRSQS
How it was run: (§1)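 Isolated rat esophagus precontracted with carbamylcholine (10^-6 M). Tissue was challenged with serotonin (1 µM) in the presence of the antagonist at a given concentration or of vehicle. Relaxation was recorded as % relaxation to 10^-6 M 5-HT, given as mean ± SEM with the number of determinations.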

[3] = molecular target: 5-hydroxytryptamine receptor 4 (Rattus norvegicus) (UniProt Q62758); assay: Antagonistic activity by ability to block serotonin induced relaxation (mediated by activation of 5-hydroxytryptamine 4 receptor) in carbamylcholine (10e-6 M) contracted esophagus at a concentration of 10e-7 M.; assay type: functional, tissue-based; how it was run: as §1
[4] = molecular target: 5-hydroxytryptamine receptor 4 (Rattus norvegicus) (UniProt Q62758); assay: Antagonistic activity evaluated by ability to block serotonin induced relaxation (mediated by activation of 5-hydroxytryptamine 4 receptor) in carbamylcholine (10e-6 M) contracted esophagus at a concentration of 10e-8 M.; assay type: functional, tissue-based; how it was run: as §1
[5] = molecular target: 5-hydroxytryptamine receptor 4 (Rattus norvegicus) (UniProt Q62758); assay: Antagonistic activity evaluated by ability to block serotonin induced relaxation via 5-hydroxytryptamine 4 receptor) in carbamylcholine (10e-6 M) contracted esophagus at a concentration of 0.1 mg/kg (p.o.); assay type: functional, organism-based; design: dose 0.1 mg/kg
How it was run: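 Rats were dosed with the antagonist by oral gavage. Esophagus was removed 3 h after dosing and challenged ex vivo with serotonin. Read-out was % relaxation of the carbamylcholine-contracted tissue to 10^-6 M 5-HT, given as mean ± SEM with the number of determinations.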

[6] = molecular target: 5-hydroxytryptamine receptor 4 (Rattus norvegicus) (UniProt Q62758); assay: Antagonistic activity evaluated by ability to block serotonin induced relaxation (via 5-hydroxytryptamine 4 receptor) in carbamylcholine (10e-6 M) contracted esophagus at a concentration of 3*10e-8 M.; assay type: functional
How it was run: (§2)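 Isolated rat esophagus precontracted with carbamylcholine (10^-6 M), then challenged with serotonin (1 μM) in the presence of antagonist at the stated concentration or vehicle. Read-out is % relaxation to serotonin, given as mean ± SEM with the number of determinations.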

[7] = molecular target: T1, Adrenergic receptor alpha-1 (Rattus norvegicus); assay: Affinity for the alpha-1 adrenergic receptor determined by the displacement of [3H]prazosin from rat whole brain tissue.; assay type: tissue-based
[8] = molecular target: Serotonin 2 (5-HT2) receptor (Rattus norvegicus) (UniProt P30994+P08909+P14842); assay: Binding affinity against 5-hydroxytryptamine 2 receptor in serotonin-induced contraction of the rat aorta; assay type: tissue-based
Sequence of Serotonin 2 (5-HT2) receptor (Rattus norvegicus) (P08909 whole entry, looked up): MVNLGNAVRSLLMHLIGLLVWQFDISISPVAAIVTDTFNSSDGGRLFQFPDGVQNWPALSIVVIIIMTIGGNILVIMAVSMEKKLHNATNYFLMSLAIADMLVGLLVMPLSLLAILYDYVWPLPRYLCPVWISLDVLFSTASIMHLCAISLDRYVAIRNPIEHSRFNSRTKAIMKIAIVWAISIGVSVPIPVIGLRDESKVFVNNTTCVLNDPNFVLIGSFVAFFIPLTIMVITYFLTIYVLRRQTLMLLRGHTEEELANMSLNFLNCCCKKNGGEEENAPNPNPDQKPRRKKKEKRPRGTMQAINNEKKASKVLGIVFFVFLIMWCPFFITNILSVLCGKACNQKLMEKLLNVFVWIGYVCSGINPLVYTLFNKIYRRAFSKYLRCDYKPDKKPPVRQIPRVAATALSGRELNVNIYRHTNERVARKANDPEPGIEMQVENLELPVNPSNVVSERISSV
Sequence of Serotonin 2 (5-HT2) receptor (Rattus norvegicus) (P14842 whole entry, looked up): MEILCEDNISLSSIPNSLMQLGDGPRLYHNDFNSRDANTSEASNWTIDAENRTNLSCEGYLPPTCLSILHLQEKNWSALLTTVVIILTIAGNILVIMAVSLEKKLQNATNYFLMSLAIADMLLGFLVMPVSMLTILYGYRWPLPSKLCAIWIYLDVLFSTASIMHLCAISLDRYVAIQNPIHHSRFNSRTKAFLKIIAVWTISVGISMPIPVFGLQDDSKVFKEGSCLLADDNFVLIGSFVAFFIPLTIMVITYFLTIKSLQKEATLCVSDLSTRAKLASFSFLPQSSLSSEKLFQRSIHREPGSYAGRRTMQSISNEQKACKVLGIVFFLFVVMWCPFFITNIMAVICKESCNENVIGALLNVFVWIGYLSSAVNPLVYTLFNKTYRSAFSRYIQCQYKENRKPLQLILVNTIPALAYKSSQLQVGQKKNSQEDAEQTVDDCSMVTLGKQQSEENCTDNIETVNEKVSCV
Sequence of Serotonin 2 (5-HT2) receptor (Rattus norvegicus) (P30994 whole entry, looked up): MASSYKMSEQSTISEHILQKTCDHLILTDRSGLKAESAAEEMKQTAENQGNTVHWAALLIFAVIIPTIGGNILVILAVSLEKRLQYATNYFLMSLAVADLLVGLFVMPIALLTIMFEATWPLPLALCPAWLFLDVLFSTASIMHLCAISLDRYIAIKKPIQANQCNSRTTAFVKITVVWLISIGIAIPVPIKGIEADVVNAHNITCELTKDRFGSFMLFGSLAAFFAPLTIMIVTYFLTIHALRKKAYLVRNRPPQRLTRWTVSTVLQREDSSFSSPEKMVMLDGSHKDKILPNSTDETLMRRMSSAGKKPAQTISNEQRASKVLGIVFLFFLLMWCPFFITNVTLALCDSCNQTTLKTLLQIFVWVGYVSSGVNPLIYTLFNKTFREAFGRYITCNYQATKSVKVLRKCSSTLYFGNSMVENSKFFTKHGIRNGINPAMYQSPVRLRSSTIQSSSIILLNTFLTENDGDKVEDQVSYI

[9] = molecular target: 5-hydroxytryptamine receptor 4 (Rattus norvegicus) (UniProt Q62758); assay: Antagonistic activity evaluated by ability to block serotonin induced relaxation (mediated by activation of 5-hydroxytryptamine 4 receptor) in carbamylcholine (10e-6 M) contracted esophagus at a concentration of 10e-5 M.; assay type: functional, tissue-based; how it was run: as §1
[10] = molecular target: Serotonin 3 (5-HT3) receptor (Homo sapiens) (UniProt P46098+A5X5Y0+O95264+Q70Z44+Q8WXA8); assay: The compound was tested for binding affinity against 5-hydroxytryptamine 3 receptor in guinea pig ileum.; assay type: tissue-based; conditions: Cavia porcellus, target entry is the homologue from another species
[11] = molecular target: 5-hydroxytryptamine receptor 4 (Rattus norvegicus) (UniProt Q62758); assay: Antagonistic activity of compound was evaluated by ability to block serotonin induced relaxation (mediated by activation of 5-hydroxytryptamine 4 receptor) in carbamylcholine (10e-6 M) contracted esophagus at a concentration of 3*10e-7 M.; assay type: functional; how it was run: as §2
[12] = molecular target: 5-hydroxytryptamine receptor 4 (Rattus norvegicus) (UniProt Q62758); assay: Antagonistic activity of compound was evaluated by ability to block serotonin induced relaxation (mediated by activation of 5-hydroxytryptamine 4 receptor) in carbamylcholine (10e-6 M) contracted esophagus at a concentration of 10e-7 M.; assay type: functional; how it was run: as §2

Compound	pKb [1]	Relaxation [2] [%]	Relaxation [3] [%]	Relaxation [4] [%]	Relaxation [5] [%]	Relaxation [6] [%]	pKi [7]	other results
CC(C)n1nc(C(=O)NC2CCN(CCCc3ccccc3)CC2)c2ccccc21	5.8	3.7						
CC(C)n1nc(C(=O)NCCN2CCC(NC(=O)c3ccccc3)CC2)c2ccccc21		2	14.7	34.3	50			
CC(C)n1nc(C(=O)NCCN2CCC(NC(=O)C34C[C@H]5C[C@@H](C3)C[C@@H](C4)C5)CC2)c2ccccc21			11	48.1	27	23.2	4.3	
COc1cc(N)c(Cl)cc1C(=O)NC1CCN(CCCOc2ccc(F)cc2)CC1OC (configuration not stated)	6.7	7						pKb [8]: 7.89; Relaxation [9]: 20.3%
CN1C2CCC1CC(NC(=O)c1cccc3ccccc13)C2 (configuration not stated)								Relaxation [9]: 76.5%
CC(C)n1nc(C(=O)NC2CCN(Cc3ccccc3)CC2)c2ccccc21	< 5	3.85	24.5	38.5		23.3	< 4	pKb [8]: 5.5
CC(C)n1nc(C(=O)NC2CCN(CCN3C(=O)c4ccccc4C3=O)CC2)c2ccccc21		7.5						pKb [8]: < 5
CC(C)C(=O)NC1CCN(CCNC(=O)c2nn(C(C)C)c3ccccc23)CC1			9	34.8	45			
CC(C)n1nc(C(=O)NC2CCN(C)CC2)c2ccccc21						37.3		pKb [10]: 6.3
CN1C2CCC1CC(NC(=O)c1n[nH]c3ccccc13)C2 (configuration not stated)								Relaxation [9]: 50.5%
CC(C)n1nc(C(=O)NC2CCN(CCc3ccccc3)CC2)c2ccccc21	7.68	1.3						
CCC(C)n1nc(C(=O)NC2CC3CCC(C2)N3C)c2ccccc21 (configuration not stated)						46.3		
CC(=O)NC1CCN(CCNC(=O)c2nn(C(C)C)c3ccccc23)CC1		6.8		51.3	19.1	33.5	< 4	
CC(C)n1nc(C(=O)NC2CCN(CCNC(=O)c3ccccc3)CC2)c2ccccc21	5.8	6	28				6.62	
CC(C)n1c(=O)n(C(=O)NC2CC3CCC(C2)N3C)c2ccccc21 (configuration not stated)		2.7		55		13.8		pKb [10]: 7.5
CN1[C@@H]2CC[C@H]1C[C@@H](NC(=O)c1cc(Cl)cc3c1OC(C)(C)C3)C2		37						pKb [10]: 8.78; Relaxation [9]: 22.2%
CCCCC(=O)NC1CCN(CCNC(=O)c2nn(C(C)C)c3ccccc23)CC1			25.6	51	38			
CC(C)n1nc(C(=O)NC2CCN(CCCOc3ccc(F)cc3)CC2)c2ccccc21	6.7	7.5	15.7			36	7.69	pKb [8]: 6.8
CN1[C@@H]2CC[C@H]1C[C@@H](OC(=O)c1c[nH]c3ccccc13)C2		33.9						Relaxation [9]: 26.4%
CC(C)n1nc(C(=O)NC2CCN(CCNS(C)(=O)=O)CC2)c2ccccc21	< 5	6.8	16				< 4	
CC(C)n1nc(C(=O)NCCCN2CCCCC2)c2ccccc21		6.3	27.3		15		< 4.5	Relaxation [11]: 14.3%
CCCn1c(=O)n(C(=O)NC2CC3CCC(C2)N3C)c2ccccc21 (configuration not stated)		4.3				30.7		
CC(C)n1nc(C(=O)NC2CC3CCC(C2)N3C)c2ccccc21 (configuration not stated)		8		43.2				Relaxation [12]: 9%
CCn1c(=O)n(C(=O)NC2CC3CCC(C2)N3C)c2ccccc21 (configuration not stated)						37.5		
CC(C)n1nc(C(=O)NCCN2CCC(NC(=O)OCc3ccccc3)CC2)c2ccccc21	< 5	2.8			21		5.9	
CC(C)n1nc(C(=O)NC2CCN(CCCCc3ccccc3)CC2)c2ccccc21	5.6	4						
CC(C)n1nc(C(=O)NCCN2CCC(NC(=O)C(C)(C)C)CC2)c2ccccc21		3.3	7.8	50.5	30	35		
COc1cc(N)c(Cl)cc1C(=O)NC1CC2CCC(C1)N2C (configuration not stated)		5.4						Relaxation [9]: 2.8%
CC(C)n1nc(C(=O)NCCN2CCCCC2)c2ccccc21	4.9		22		38		4.8	pKb [8]: < 5; pKb [10]: 5.8; Relaxation [9]: 6.6%
CN1C2CCCC1CC(NC(=O)c1nn(C)c3ccccc13)C2 (configuration not stated)								Relaxation [9]: 21%
